≈ marks a conversion by molar mass, not a printed value.
What was measured:
WI-38 = test: Growth inhibition of WI38 cells; assay type: functional, cell-based; settings: Homo sapiens
WI-38 VA13 = test: Growth inhibition of VA13 cells; assay type: functional, cell-based; settings: Homo sapiens
Method in brief: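 VA-13 malignant lung tumor cells kept in RITC 80-7 medium with 10% FBS and 80 µg/mL kanamycin. Growth inhibition measured, IC50 taken as the concentration giving 50% growth inhibition, reported in µg/mL.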

HepG2 = test: Growth inhibition of HepG2 cells; assay type: functional, cell-based; settings: Homo sapiens
Method in brief: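 HepG2 cells kept in D-MEM with 10% FBS and 80 µg/mL kanamycin. Growth inhibition measured, IC50 taken as the concentration giving 50% growth inhibition, reported in µg/mL.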

A549 [1] = test: Inhibition of IL-1-alpha-stimulated ICAM1 expression in human A549 cells; assay type: functional, cell-based
Method in brief: (§1)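 A549 human lung carcinoma cells grown in RPMI 1640 with heat-inactivated 10% FBS, penicillin G and streptomycin. ICAM-1 induced with recombinant IL-1α or TNF-α. Cell-surface ICAM-1 detected with mouse anti-human ICAM-1 antibody C167 and peroxidase-conjugated goat anti-mouse IgG. Viability checked in parallel by MTT assay.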

A549 [2] = test: Inhibition of TNF-alpha-stimulated ICAM1 expression in human A549 cells; assay type: functional, cell-based; method in brief: as §1
MDR [3] = test: Effect on calcein accumulation in MDR 2780AD cells at 0.25 ug/mL relative to control; assay type: functional, Homo sapiens
Method in brief: (§2)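 Multidrug-resistant human ovarian cancer 2780AD (AD10) cells grown in RPMI-1640 with 10% FBS and 80 µg/mL kanamycin. Cells are exposed to test agent at 0.25, 2.5 and 25 µg/mL. Calcein formed from calcein AM by endogenous esterase is read as fluorescence per well, mean of triplicates. Results are given as % of untreated control, or relative to verapamil at the same concentration.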

MDR [4] = test: Effect on calcein accumulation in MDR 2780AD cells at 2.5 ug/mL relative to control; assay type: functional, Homo sapiens; method in brief: as §2
MDR [5] = test: Effect on calcein accumulation in MDR 2780AD cells at 25 ug/mL relative to control; assay type: functional, Homo sapiens; method in brief: as §2
MDR [6] = test: Effect on calcein accumulation in MDR 2780AD cells at 0.25 ug/mL relative to verapamil; assay type: functional, Homo sapiens; method in brief: as §2
MDR [7] = test: Effect on calcein accumulation in MDR 2780AD cells at 2.5 ug/mL relative to verapamil; assay type: functional, Homo sapiens; method in brief: as §2
MDR [8] = test: Effect on calcein accumulation in MDR 2780AD cells at 25 ug/mL relative to verapamil; assay type: functional, Homo sapiens; method in brief: as §2

SMILES: COc1cc(/C=C/C(=O)NCCc2ccc(O)c(OC)c2)ccc1O
- IC50 (WI-38): > 20 µg/mL
- IC50 (WI-38 VA13): > 20 µg/mL
- IC50 (HepG2): > 20 µg/mL

SMILES: O=C(CCCCCCCCCCCCc1ccc2c(c1)OCO2)C1=C(O)CCC(O)C1=O (stereo not given)
- IC50 (A549 [1]): 43.3 µg/mL (≈ 97.4 µM)
- IC50 (A549 [2]): 27.2 µg/mL (≈ 61.2 µM)

SMILES: O=C1CCCC2=C1[C@H](O)C[C@H](CCCCCCCCCCCCc1ccc3c(c1)OCO3)O2
- IC50 (WI-38): > 20 µg/mL
- IC50 (WI-38 VA13): > 20 µg/mL
- IC50 (HepG2): 18.2 µg/mL (≈ 39.9 µM)
- IC50 (A549 [1]): 65.2 µg/mL (≈ 143 µM)
- IC50 (A549 [2]): 48.8 µg/mL (≈ 107 µM)

SMILES: COc1ccc(CCN(C)CCCC(C#N)(c2ccc(OC)c(OC)c2)C(C)C)cc1OC (stereo not given)
- Activity (MDR [3]): 114%
- Activity (MDR [4]): 114%
- Activity (MDR [5]): 138%

SMILES: COc1cccc2c1C(=O)c1c(O)c3c(c(O)c1C2=O)C[C@@](O)(C(=O)CO)C[C@@H]3O[C@H]1C[C@H](N)[C@H](O)[C@H](C)O1 [DOXORUBICIN]
- IC50 (WI-38 VA13): 0.39 µg/mL (≈ 0.718 µM)
- IC50 (HepG2): 0.41 µg/mL (≈ 0.754 µM)

SMILES: CC1(C)C[C@H](O)C[C@@]2(C)OC(=O)C=C12 [LOLIOLIDE]
- IC50 (WI-38): > 20 µg/mL
- IC50 (WI-38 VA13): > 20 µg/mL
- IC50 (HepG2): > 20 µg/mL

SMILES: COc1cc(/C=C/C(=O)NCCc2ccc(O)c(O)c2)ccc1O [N-TRANS-FERULOYLDOPAMINE]
- IC50 (WI-38): > 20 µg/mL
- IC50 (WI-38 VA13): > 20 µg/mL
- IC50 (HepG2): > 20 µg/mL

SMILES: O=C(CCCCCCCCCCCCc1ccccc1)C1=C(O)CCC(O)C1=O (stereo not given) [OLEIFERINONE]
- IC50 (WI-38): 9.6 µg/mL (≈ 24 µM)
- IC50 (WI-38 VA13): 5.8 µg/mL (≈ 14.5 µM)
- IC50 (HepG2): 9.2 µg/mL (≈ 23 µM)
- IC50 (A549 [1]): 36.8 µg/mL (≈ 91.9 µM)
- IC50 (A549 [2]): 22.9 µg/mL (≈ 57.2 µM)

SMILES: CC(=O)O[C@H]1C(=O)[C@@]2(C)[C@H]([C@H](OC(=O)c3ccccc3)[C@]3(O)C[C@H](OC(=O)[C@H](O)[C@@H](NC(=O)c4ccccc4)c4ccccc4)C(C)=C1C3(C)C)[C@]1(OC(C)=O)CO[C@@H]1C[C@@H]2O [PACLITAXEL]
- IC50 (WI-38): 0.05 µg/mL (≈ 0.0586 µM)
- IC50 (HepG2): 0.69 µg/mL (≈ 0.808 µM)

SMILES: CC(C)CNC(=O)/C=C/CCCCc1ccc2c(c1)OCO2 [PIPERCALLOSIDINE]
- IC50 (WI-38): > 20 µg/mL
- IC50 (WI-38 VA13): > 20 µg/mL
- IC50 (HepG2): > 20 µg/mL

SMILES: C=C(C)[C@@H]1CCC(=C)[C@H](O)CCC(=C)[C@@H](O)C1 [SINUGIBBERODIOL]
- Activity (MDR [3]): 113%
- Activity (MDR [4]): 137%
- Activity (MDR [5]): 160%
- Activity (MDR [6]): 100%
- Activity (MDR [7]): 120%
- Activity (MDR [8]): 116%

SMILES: O=C(CCCCCCCCCCCCCCc1ccc2c(c1)OCO2)C1=C(O)CCC(O)C1=O (stereo not given) [SURINONE A]
- IC50 (WI-38): 8.6 µg/mL (≈ 18.2 µM)
- IC50 (WI-38 VA13): 4.4 µg/mL (≈ 9.31 µM)
- IC50 (HepG2): 7.4 µg/mL (≈ 15.7 µM)
- IC50 (A549 [1]): 51.4 µg/mL (≈ 109 µM)
- IC50 (A549 [2]): 33.5 µg/mL (≈ 70.9 µM)

SMILES: COc1cc(/C=C/C(=O)NCCc2ccc(O)cc2)cc(OC)c1O [TRANS-N-SINAPOYLTYRAMINE]
- IC50 (WI-38): > 20 µg/mL
- IC50 (WI-38 VA13): > 20 µg/mL
- IC50 (HepG2): > 20 µg/mL

— ChEMBL document CHEMBL1143721, “Bioactive polyketides from Peperomia duclouxii” (J Nat Prod, 2007)
